Measurements: article PMC11439047 (Nature Communications, 2024)
Numbering of substitutions follows the chain as printed.

Legend:
P2X1 receptor R139A [1] = target: T1, P2X1 receptor R139A (Homo sapiens, UniProt P51575, R139A); assay: Calcium ion influx assay; type: cell-based
T1 sequence (P51575 1-399 R139A): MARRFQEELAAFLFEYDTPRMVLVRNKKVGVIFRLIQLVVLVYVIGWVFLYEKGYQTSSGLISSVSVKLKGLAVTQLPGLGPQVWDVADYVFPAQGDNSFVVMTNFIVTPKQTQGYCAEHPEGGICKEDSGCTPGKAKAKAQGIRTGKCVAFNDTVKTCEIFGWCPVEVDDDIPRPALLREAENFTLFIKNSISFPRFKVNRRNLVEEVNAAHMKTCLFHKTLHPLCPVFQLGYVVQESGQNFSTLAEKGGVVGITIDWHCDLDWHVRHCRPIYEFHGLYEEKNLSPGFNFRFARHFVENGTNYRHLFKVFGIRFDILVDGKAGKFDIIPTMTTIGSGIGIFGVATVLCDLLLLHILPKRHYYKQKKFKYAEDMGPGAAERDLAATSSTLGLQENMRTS

P2X1 receptor K140A = target: T2, P2X1 receptor K140A (Homo sapiens, UniProt P51575, K140A); assay: Saturation radioligand binding with [3H]-α,β-methylene ATP
T2 sequence (P51575 1-399 K140A): T1 sequence (P51575 1-399 R139A) with A139R, K140A
Procedure, shortened: (§1)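 Whole HEK293 Flp-In T-REx cells stably expressing receptor, tetracycline-induced (150 ng/ml, 2 days), 15,000 cells/well, washed in HEPES binding buffer pH 7.4 with Ca2+/Mg2+. Increasing [3H]-α,β-methylene ATP added, 3 h room temperature with gentle agitation; non-specific binding with 10 μM ATP. Ice-cold 0.9% NaCl washes, scintillation counting (CCPM). Specific binding fitted one-site; values above 300 nM termed not defined.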

P2X1 receptor R139A [2] = target: T1, P2X1 receptor R139A; assay: as above
Procedure, shortened: as §1

P2X1 receptor D170A = target: T3, P2X1 receptor D170A (Homo sapiens, UniProt P51575, D170A); assay: Saturation radioligand binding with [3H]-α,β-methylene ATP
T3 sequence (P51575 1-399 D170A): T1 sequence (P51575 1-399 R139A) with A139R, D170A

P2X1 receptor K215A = target: T4, P2X1 receptor K215A (Homo sapiens, UniProt P51575, K215A); assay: Saturation radioligand binding with [3H]-α,β-methylene ATP
T4 sequence (P51575 1-399 K215A): T1 sequence (P51575 1-399 R139A) with A139R, K215A
Procedure, shortened: as §1

P2X1 receptor E282A = target: T5, P2X1 receptor E282A (Homo sapiens, UniProt P51575, E282A); assay: as above
T5 sequence (P51575 1-399 E282A): T1 sequence (P51575 1-399 R139A) with A139R, E282A
Procedure, shortened: as §1

P2X1 receptor K136A = target: T6, P2X1 receptor K136A (Homo sapiens, UniProt P51575, K136A); assay: as above
T6 sequence (P51575 1-399 K136A): T1 sequence (P51575 1-399 R139A) with K136A, A139R
Procedure, shortened: as §1

## Nc1ncnc2c1ncn2[C@@H]1O[C@H](COP(=O)(O)CP(=O)(O)OP(=O)(O)O)[C@@H](O)[C@H]1O [α,β-methylene ATP]
P2X1 receptor R139A [1]
  fold decrease in potency compared to WT-P2X1: 3.5 fold
P2X1 receptor R139A [1]; maximal α,β-methylene ATP
  desensitisation rate compared to WT-P2X1: significantly slowed the desensitisation rate
P2X1 receptor K140A
  binding affinity compared to WT-P2X1: comparable to that of WT-P2X1
P2X1 receptor R139A [2]
  fold decrease in affinity compared to WT-P2X1: 6 fold
P2X1 receptor D170A
  binding affinity compared to WT-P2X1: beyond the threshold that could be accurately measured
P2X1 receptor K215A
  binding affinity compared to WT-P2X1: similar
P2X1 receptor E282A
  binding affinity compared to WT-P2X1: similar
P2X1 receptor K136A
  binding affinity compared to WT-P2X1: similar
